Sampled rows, rich in hits. Any-hit rate of the full collection: about 1.5%.
PPC-1+TRAIL kill = compounds killing PPC-1 cancer cells with TRAIL present, primary screen, TRAIL potentiator project, ATPLite luminescence, uHTS; PPC-1 cells + TRAIL, ATPLite viability luminescence; cell killing (% activity), % at 4 µM or 5 µM; 220,000 tested, 0.41% active; AID 1443, 2008;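 active = cell killing above 50% in the first pass at 4 µM, then a duplicate retest at 5 µM averaging 50% or more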
FLuc act counter = FLuc activators, initial screening, artefact control for FLuc-dependent activation tests, biochemical, ATPlite luminescence | Luciferin 4-monooxygenase (Photinus pyralis), P08659 | ATPlite luciferase biochemical, 10 min; 0 = ATP-free wells, 1 = DMSO control | activation factor at 10 µM | 200,000 tested, under 10 active | AID 1027, 2008;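 active = luciferase activation factor, scaled between plate controls, of at least 2 with compound at 10 µM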
Target sequence (P08659 whole entry, looked up): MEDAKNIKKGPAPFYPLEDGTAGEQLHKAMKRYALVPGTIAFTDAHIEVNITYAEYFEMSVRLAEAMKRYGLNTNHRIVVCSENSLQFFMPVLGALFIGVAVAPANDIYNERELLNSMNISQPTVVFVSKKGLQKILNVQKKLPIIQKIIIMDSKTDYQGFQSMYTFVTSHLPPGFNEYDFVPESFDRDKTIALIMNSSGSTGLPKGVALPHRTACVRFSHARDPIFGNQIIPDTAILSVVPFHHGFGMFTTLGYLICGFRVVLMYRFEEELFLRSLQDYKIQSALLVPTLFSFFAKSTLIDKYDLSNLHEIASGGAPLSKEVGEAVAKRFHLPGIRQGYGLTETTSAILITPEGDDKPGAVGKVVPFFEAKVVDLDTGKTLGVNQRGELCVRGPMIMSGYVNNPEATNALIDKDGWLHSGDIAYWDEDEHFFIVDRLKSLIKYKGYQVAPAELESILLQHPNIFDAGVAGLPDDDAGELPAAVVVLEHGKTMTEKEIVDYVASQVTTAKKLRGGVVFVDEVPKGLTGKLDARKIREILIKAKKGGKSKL
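System: cell-free luciferase reagent; medium: PBS as buffer for the ATP substrate; doses: test compounds dosed from 2 mM stocks in 100% DMSO; incubation: 10 min, room temperature; measured by: luminescence from luciferase reaction; read-out: luciferase activation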
TRAIL sens C8 = viability loss with TRAIL in NB7+C8 cells, primary screen, TRAIL sensitizer project, cell-based, ATPlite luminescence | 360,000 tested, 1% active | AID 624354, 2012 | inhibition (viability loss, TRAIL sensitization), % at 10 µM;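 active = compounds causing at least 50% loss of cell viability in the single-dose screen, relative to plate controls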
FLuc inh counter = firefly luciferase enzyme inhibitors, primary screen, artefact control for luciferase-based inhibitor screens, biochemical, luminescence, ATPLite; AID 1006, 2008; 10 min; inhibition, % at 10 µM; Luciferin 4-monooxygenase (Photinus pyralis), P08659; 200,000 tested, 1.5% active;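 active = inhibition above about 50% when tested at 10 µM, limit read from the data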
Numbers stand for hits; n = inactive; x = no result shown.

SMILES	PPC-1+TRAIL kill	FLuc act counter	TRAIL sens C8	FLuc inh counter
C(=Cc1c[nH]c2ccccc12)c1ccc2ccccc2n1	x	x	71	x
COc1ccc2[nH]c3c(c2c1)CCN1C(=O)C(CC(=O)NCCCN(C)C)C[C@H](C(=O)N2CCCCC2)[C@@]31C (some centres not stated)	x	x	n	x
COc1ccccc1N(C(=O)CCl)c1cn(C(C)=O)c2ccccc12	n	x	92.5	x
C=C(C)[C@@H]1C2=CC(C(=O)OC)=C(C[C@H](C(=C)C)[C@H]3O[C@H]3C3=C[C@H]1OC3=O)O2	x	x	77	x
FC(F)(F)c1cccc(Sc2nc(-c3ccccc3)nnc2C(F)(F)F)c1	n	n	51	n
CSc1ncc(Cl)c(C(=O)Nc2nnc(SC)s2)n1	n	n	n	n
CCC(C(=O)NC1CCCCC1)n1c(SCc2cccc(C)c2)nc2ccncc21 (configuration not stated)	n	n	n	68
O=C(Nc1cccc(-c2cn3cccnc3n2)c1)c1ccc2c(c1)OCO2	n	n	n	n
COCCOC(=O)c1[nH]c2c(c1C)C(=O)C(C(=O)OC)C(C)C2 (configuration not stated)	n	n	n	54
O=C(Nc1nc2ccccc2[nH]1)C12CC3CC(CC(C3)C1)C2	n	n	70	50
O=C(NNC(=O)c1cccs1)c1cccc(F)c1	x	x	n	x
CN=c1scc(C)n1/N=C/c1cc(Br)c(O)c(OC)c1	n	n	n	n
Cc1ccccc1C(=O)N1CCN(c2ccc(NC(=O)c3ccc([N+](=O)[O-])o3)cc2)CC1	x	x	71.4	x
COc1cc(C2CC(c3cccs3)=NN2C(=O)CCl)ccc1OC(F)F (configuration not stated)	x	x	95	x
CC(C)c1nnc(NC(=O)c2nc(S(=O)(=O)Cc3ccccc3)ncc2Cl)s1	x	x	94	x
CCCc1cc2c(=O)c(-c3ccc4c(c3)OCCO4)coc2cc1OC(=O)c1ccco1	n	n	56	n
CCn1c(SCc2ccccc2F)nnc1-c1ccncc1	x	x	n	x
CC(=O)Nc1ccc(CNc2nc(NC(C)C)nc3cc(-c4ccccc4)sc23)cc1	x	x	n	x
CCOc1ccc(C(=O)C[n+]2ccccc2C)cc1	n	n	n	n
NC(=O)N/N=C/c1sc(=O)n(-c2ccccc2)c1Cl	n	x	n	x
O=C(CNC(=O)c1ccc(Br)cc1)N/N=C/c1ccc[nH]1	n	n	n	n
Cc1nc(NCC2CCCO2)nc2c1C(=O)CC(C)(C)C2 (configuration not stated)	n	n	n	n
CCNC(=S)Nc1ccc(N2CCCCC2)cc1	n	n	n	n
CC1(C)Cc2nc3sc4c(SCC(=O)NCc5ccccc5)ncnc4c3cc2CO1	n	n	n	n
CN=c1scc(-c2ccccc2F)n1/N=C(\C)c1cccnc1	n	n	62.7	73.0
SMILES	PPC-1+TRAIL kill	FLuc act counter	TRAIL sens C8	FLuc inh counter
CC1(C)Cc2c(sc(NC(=O)COc3cccc4ccccc34)c2C#N)C(C)(C)N1	n	x	85	x
Cc1ccc(CSc2nc3ccncc3n2CC(=O)Nc2cc(C)cc(C)c2)cc1	n	n	51	50
Cc1cc(NC(=O)CCC(=O)NNC(=O)c2ccc(C(C)(C)C)cc2)no1	n	n	n	77.6
CC1CCCC(C)N1C(=O)CN1C(=O)NC2(CCOc3ccccc32)C1=O (configuration not stated)	x	x	n	x
CCOC(=O)COc1ccc2c(=O)cc(-c3ccccc3)oc2c1	n	x	n	x
COc1ccc(NC(=O)CSc2nc(N)c3cc4c(nc3n2)CCCC4)cc1	n	n	n	61.6
Cc1ccccc1NC(=O)CSc1ccc(-c2cccnc2)nn1	x	x	n	x
CC(=O)NC(c1ccc(C)cc1)c1cc([N+](=O)[O-])c2cccnc2c1O (configuration not stated)	n	n	n	n
Nc1ccc(-c2nc3ncccc3o2)c(O)c1	x	x	n	x
Cc1ccn2c(NC(C)(C)C)c(-c3cccs3)nc2c1	n	n	n	n
CN(CCC#N)c1ccc(/C=C(\C#N)c2ccccn2)cc1	n	n	84	88
CC(=NNC(=O)c1ccccc1N)c1ccccc1O	x	x	54	x
O=c1c2[nH]c3ccc(F)cc3c2ncn1C1CCCCC1	n	n	51	n
NC[C@H](Cc1ccccc1)NCCCCC1CCCCC1	x	x	n	x
Cc1coc2cc3oc(=O)c(CC(=O)N[C@@H](CC(C)C)C(=O)O)c(C)c3cc12	x	x	n	x
CCOC(=O)c1c(NC(=O)COc2ccccc2OCC)sc2c1CC(C)(C)NC2(C)C	x	x	91	x
COc1cc(C(=O)Nc2nc3ccccc3[nH]2)cc(OC)c1OC	n	n	n	n

Source: PubChem BioAssay
